Active and inactive are the calls of the source. No cut-off for these calls is given here.
What was measured:
Rattus norvegicus [1] = experiment: Toxicity in Sprague-Dawley rat assessed as neutrophilic inflammation of respiratory epithelium at 175 mg/mL administered intranasally for 7 days; assay type: organism-based; settings: in vivo, inhaled_or_intranasal, 168 h
Outline: (§1)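 Seven-day rat intranasal irritancy study. Dosing at 75 or 175 mg/mL, 12.5 µL/nostril in succinate buffer, giving total doses of 1.875 mg and 4.375 mg. Nasal cavity and respiratory epithelium were examined histologically.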

Rattus norvegicus [2] = experiment: Toxicity in Sprague-Dawley rat assessed as nasal irritation at 75 mg/mL administered intranasally for 7 days; assay type: organism-based; settings: in vivo, inhaled_or_intranasal, 168 h; outline: as §1
[3] = Permeability from apical to basolateral side of human Caco2 cells; assay type: ADME, cell-based; settings: Caco-2, read-out: permeability
[4] = Cmax in intranasally dosed New Zealand White rabbit; assay type: ADME, organism-based, Oryctolagus cuniculus; set-up: route nasal; settings: in vivo, inhaled or intranasal
Outline: (§2)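 Intranasal dosing in rabbit with 10 to 100 mg/mL dosing solutions, then plasma sampling from 5 min to 24 h. Reported values are Cmax, Tmax, and absolute bioavailability for each dosing-solution concentration.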

Rattus norvegicus [5] = experiment: Toxicity in Sprague-Dawley rat assessed as single cell necrosis of respiratory epithelium at 175 mg/mL administered intranasally for 7 days; assay type: organism-based; settings: in vivo, inhaled_or_intranasal, 168 h; outline: as §1
Homo sapiens [6] = species on record: Homo sapiens; experiment: Selectivity ratio for human CGRP receptor over adrenomedullin receptor-2 (unknown origin)
Rattus norvegicus [7] = experiment: Toxicity in Sprague-Dawley rat assessed as inflammation of olfactory epithelium at 175 mg/mL administered intranasally for 7 days; assay type: organism-based; settings: in vivo, inhaled_or_intranasal, 168 h; outline: as §1
Rattus norvegicus [8] = experiment: Toxicity in Sprague-Dawley rat assessed as lesions in nasal olfactory epithelium at => 75 mg/mL administered intranasally for 7 days; assay type: organism-based; settings: in vivo, inhaled_or_intranasal, 168 h; outline: as §1
Cytochrome P450 1A2 = target: T1, Cytochrome P450 1A2 (Homo sapiens, UniProt P05177); experiment: Inhibition of CYP1A2 (unknown origin) expressed in baculovirus-infected insect cell microsomes assessed as 3-cyano-7-ethoxycoumarin conversion to 7-hydroxy-3-cyanocoumarin after 45 mins by fluorescence assay; assay type: ADME, Microsome
T1 sequence (P05177 whole entry): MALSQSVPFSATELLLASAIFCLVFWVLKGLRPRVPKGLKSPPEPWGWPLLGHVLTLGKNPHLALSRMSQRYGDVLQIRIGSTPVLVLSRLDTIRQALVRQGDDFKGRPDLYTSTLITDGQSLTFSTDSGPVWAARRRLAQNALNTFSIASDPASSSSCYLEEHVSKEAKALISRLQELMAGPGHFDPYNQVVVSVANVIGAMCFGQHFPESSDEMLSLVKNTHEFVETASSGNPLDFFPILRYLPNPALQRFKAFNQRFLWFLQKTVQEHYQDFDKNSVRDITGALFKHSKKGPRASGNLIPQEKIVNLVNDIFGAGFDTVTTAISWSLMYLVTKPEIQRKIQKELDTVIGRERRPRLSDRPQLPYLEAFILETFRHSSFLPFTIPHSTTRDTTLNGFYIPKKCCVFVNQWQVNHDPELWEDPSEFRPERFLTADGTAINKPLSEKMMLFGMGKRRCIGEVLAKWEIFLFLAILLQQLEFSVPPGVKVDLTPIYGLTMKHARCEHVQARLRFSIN

[9] = Reversal of CGRP-induced dilation of human intracranial arterial rings; assay type: functional
Outline: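 Ex vivo reversal protocol: vessels fully dilated with CGRP, then cumulative addition of antagonist in a 3-point concentration-response. EC50 (concentration giving 50% reversal) estimated by best fit, n = 4 vessels per compound.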

[10] = Permeability of the compound by PAMPA; assay type: ADME
hERG [11] = target: T2, hERG (Homo sapiens, UniProt Q12809); experiment: Inhibition of human ERG at 10 uM relative to control
T2 sequence (Q12809 whole entry): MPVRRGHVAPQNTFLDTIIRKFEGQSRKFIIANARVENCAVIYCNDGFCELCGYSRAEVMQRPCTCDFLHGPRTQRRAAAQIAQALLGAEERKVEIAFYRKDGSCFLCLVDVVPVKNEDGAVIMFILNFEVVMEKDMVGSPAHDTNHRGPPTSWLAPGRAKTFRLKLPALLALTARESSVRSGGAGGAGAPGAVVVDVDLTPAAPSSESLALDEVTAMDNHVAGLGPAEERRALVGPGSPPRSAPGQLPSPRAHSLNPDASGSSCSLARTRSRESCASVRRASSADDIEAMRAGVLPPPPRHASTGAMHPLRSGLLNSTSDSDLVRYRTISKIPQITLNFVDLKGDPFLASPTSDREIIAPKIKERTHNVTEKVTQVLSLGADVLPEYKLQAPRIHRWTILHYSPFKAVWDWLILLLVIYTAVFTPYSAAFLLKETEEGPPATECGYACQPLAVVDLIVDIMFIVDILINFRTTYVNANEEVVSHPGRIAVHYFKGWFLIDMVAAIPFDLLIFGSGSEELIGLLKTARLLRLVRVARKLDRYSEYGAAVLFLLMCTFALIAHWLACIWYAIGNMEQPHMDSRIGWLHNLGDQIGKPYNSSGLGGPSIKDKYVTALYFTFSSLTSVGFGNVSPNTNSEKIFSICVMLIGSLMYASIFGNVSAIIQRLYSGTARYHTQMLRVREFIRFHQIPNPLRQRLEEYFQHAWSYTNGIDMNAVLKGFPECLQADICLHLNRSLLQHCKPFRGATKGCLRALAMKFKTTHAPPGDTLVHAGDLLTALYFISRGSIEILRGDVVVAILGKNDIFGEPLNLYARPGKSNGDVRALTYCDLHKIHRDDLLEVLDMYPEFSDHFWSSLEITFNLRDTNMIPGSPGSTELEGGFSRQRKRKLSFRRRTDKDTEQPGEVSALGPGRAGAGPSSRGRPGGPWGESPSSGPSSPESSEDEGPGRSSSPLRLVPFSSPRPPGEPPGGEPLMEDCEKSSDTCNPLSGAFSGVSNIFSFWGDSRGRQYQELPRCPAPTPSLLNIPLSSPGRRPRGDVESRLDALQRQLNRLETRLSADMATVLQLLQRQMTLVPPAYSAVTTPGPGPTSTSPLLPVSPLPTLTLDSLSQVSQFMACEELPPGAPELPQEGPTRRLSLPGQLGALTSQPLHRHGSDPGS

Cytochrome P450 3A4 [12] = target: T3, Cytochrome P450 3A4 (Homo sapiens, UniProt P08684); experiment: Inhibition of CYP3A4 (unknown origin) expressed in baculovirus-infected insect cell microsomes assessed as 7-benzyloxy-4-trifluoromethylcoumarin conversion to 7-hydroxy-4-trifluoromethylcoumarin after 20 mins by fluorescence assay; assay type: ADME, Microsome
T3 sequence (P08684 whole entry): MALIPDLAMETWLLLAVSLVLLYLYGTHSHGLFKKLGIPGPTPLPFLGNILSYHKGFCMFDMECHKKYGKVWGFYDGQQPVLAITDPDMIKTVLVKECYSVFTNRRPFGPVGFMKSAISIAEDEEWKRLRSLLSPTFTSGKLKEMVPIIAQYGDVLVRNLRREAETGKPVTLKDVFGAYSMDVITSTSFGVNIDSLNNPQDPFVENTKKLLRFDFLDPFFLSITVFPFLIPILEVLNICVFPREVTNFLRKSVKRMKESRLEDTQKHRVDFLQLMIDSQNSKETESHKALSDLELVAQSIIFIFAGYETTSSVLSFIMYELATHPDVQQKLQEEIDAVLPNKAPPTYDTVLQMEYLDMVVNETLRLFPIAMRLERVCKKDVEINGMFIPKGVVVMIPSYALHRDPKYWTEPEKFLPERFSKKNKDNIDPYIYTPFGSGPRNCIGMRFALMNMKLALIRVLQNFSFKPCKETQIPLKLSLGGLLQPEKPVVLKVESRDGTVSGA

[13] = target: T4, Calcitonin gene-related peptide type 1 receptor (Homo sapiens, UniProt O60894+Q16602); experiment: (§3) Displacement of [125I]-CGRP from CGRP receptor in human SK-N-MC cell membranes after 2 hrs by scintillation counting analysis
T4 sequence (Q16602 whole entry, one chain of several): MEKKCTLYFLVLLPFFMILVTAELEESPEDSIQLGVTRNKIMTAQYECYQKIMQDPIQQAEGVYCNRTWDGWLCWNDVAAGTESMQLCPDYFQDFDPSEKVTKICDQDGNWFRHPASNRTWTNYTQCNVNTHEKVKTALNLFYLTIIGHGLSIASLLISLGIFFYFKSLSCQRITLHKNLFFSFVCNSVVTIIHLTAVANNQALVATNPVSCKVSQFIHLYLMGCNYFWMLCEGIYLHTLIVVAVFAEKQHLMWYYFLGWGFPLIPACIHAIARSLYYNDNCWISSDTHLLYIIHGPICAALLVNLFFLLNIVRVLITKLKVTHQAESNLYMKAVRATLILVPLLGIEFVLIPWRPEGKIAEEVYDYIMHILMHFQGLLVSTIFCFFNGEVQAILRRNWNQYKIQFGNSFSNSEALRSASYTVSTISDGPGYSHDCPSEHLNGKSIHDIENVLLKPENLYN

[14] = target: Calcitonin gene-related peptide type 1 receptor (Homo sapiens) (UniProt Q16602); experiment: as §3
Calcitonin gene-related peptide type 1 receptor (Homo sapiens), sequence (Q16602 whole entry): as the sequence (Q16602 whole entry, one chain of several) above

Cytochrome P450 2C19 = Cytochrome P450 2C19 (Homo sapiens, UniProt P33261); experiment: Inhibition of CYP2C19 (unknown origin) expressed in baculovirus-infected insect cell microsomes assessed as 3-cyano-7-ethoxycoumarin conversion to 7-hydroxy-3-cyanocoumarin after 45 mins by fluorescence assay; assay type: ADME, Microsome
Cytochrome P450 2C19, sequence (P33261 whole entry): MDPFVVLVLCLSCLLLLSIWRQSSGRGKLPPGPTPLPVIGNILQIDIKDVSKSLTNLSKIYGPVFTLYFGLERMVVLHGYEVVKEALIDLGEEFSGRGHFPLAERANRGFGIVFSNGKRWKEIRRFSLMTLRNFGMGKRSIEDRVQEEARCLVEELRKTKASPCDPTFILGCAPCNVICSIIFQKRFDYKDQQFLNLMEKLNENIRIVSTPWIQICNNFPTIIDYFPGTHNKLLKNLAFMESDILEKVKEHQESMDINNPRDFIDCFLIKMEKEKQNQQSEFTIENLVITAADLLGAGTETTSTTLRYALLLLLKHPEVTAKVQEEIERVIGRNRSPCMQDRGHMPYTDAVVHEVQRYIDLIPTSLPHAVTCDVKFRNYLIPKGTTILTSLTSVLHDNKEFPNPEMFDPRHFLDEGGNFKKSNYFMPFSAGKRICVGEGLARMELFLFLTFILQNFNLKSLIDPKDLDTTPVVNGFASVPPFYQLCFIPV

[15] = Vasoconstriction of human coronary artery up to 10 uM; assay type: functional, tissue-based
Callithrix jacchus [16] = experiment: Inhibition of human alphaCGRP-induced increase in facial blood flow in marmoset at 0.03 mg/kg, sc administered 30 mins after human alphaCGRP-challenge measured 15 mins post-dose by laser Doppler flowmetric analysis relative to control; assay type: functional; settings: route subcutaneous
Outline: (§4)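 Anesthetized marmosets received four IV hαCGRP challenges (10 μg/kg) at 45 min intervals (-30, 15, 60, 105 min) to raise facial blood flow, monitored by laser Doppler. Antagonist given SC at 0 min. The first challenge is the pre-dose vehicle baseline, and inhibition at each post-dose challenge is expressed against it.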

Homo sapiens [17] = species on record: Homo sapiens; experiment: Selectivity ratio for human CGRP receptor over amylin receptor-1 (unknown origin)
[18] = Subcutaneous bioavailability in sc dosed Sprague-Dawley rat; settings: in vivo
[19] = Tmax in intranasally dosed New Zealand White rabbit; assay type: ADME, organism-based, Oryctolagus cuniculus; settings: in vivo, inhaled or intranasal; outline: as §2
[20] = Oral bioavailability in mouse; assay type: ADME, organism-based; settings: in vivo
Cytochrome P450 2C9 = Cytochrome P450 2C9 (Homo sapiens, UniProt P11712); experiment: Inhibition of CYP2C9 (unknown origin) expressed in baculovirus-infected insect cell microsomes assessed as 7-methoxy-4-trifluoromethylcoumarin conversion to 7-hydroxy-4-trifluoromethylcoumarin after 45 mins by fluorescence assay; assay type: ADME, Microsome
Cytochrome P450 2C9, sequence (P11712 whole entry): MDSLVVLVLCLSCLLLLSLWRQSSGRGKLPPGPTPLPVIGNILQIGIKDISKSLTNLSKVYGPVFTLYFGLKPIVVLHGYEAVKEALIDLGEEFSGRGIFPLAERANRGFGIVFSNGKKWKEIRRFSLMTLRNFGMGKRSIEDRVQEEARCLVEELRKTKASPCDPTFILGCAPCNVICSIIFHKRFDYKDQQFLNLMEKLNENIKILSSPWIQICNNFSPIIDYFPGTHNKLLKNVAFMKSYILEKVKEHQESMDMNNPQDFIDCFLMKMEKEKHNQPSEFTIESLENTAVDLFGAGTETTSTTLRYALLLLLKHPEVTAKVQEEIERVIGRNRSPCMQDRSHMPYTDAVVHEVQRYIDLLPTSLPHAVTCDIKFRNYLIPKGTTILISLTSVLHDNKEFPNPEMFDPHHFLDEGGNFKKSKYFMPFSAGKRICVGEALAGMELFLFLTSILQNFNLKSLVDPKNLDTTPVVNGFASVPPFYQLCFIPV

Callithrix jacchus [21] = experiment: Inhibition of human alphaCGRP-induced increase in facial blood flow in marmoset at 0.03 mg/kg, sc administered 30 mins after human alphaCGRP-challenge measured 105 mins post-dose by laser Doppler flowmetric analysis relative to control; assay type: functional; settings: route subcutaneous; outline: as §4
Homo sapiens [22] = species on record: Homo sapiens; experiment: Selectivity ratio for human CGRP receptor over amylin receptor-3 (unknown origin)
Rattus norvegicus [23] = experiment: Toxicity in Sprague-Dawley rat assessed as lesions in respiratory epithelium at => 75 mg/mL administered intranasally for 7 days; assay type: organism-based; settings: in vivo, inhaled_or_intranasal, 168 h; outline: as §1
Cytochrome P450 3A4 [24] = target: T3, Cytochrome P450 3A4; experiment: Inhibition of CYP3A4 (unknown origin) expressed in baculovirus-infected insect cell microsomes assessed as benzoylresorufin conversion to resorufin metabolites after 45 mins by fluorescence assay; assay type: ADME, Microsome
Cytochrome P450 2D6 = Cytochrome P450 2D6 (Homo sapiens, UniProt P10635); experiment: Inhibition of CYP2D6 (unknown origin) expressed in baculovirus-infected insect cell microsomes assessed as 3-[2-(N,N-diethyl-N-methylamino)ethyl]-7-methoxy-4-methylcoumarin conversion to 3-[2-(N,N-diethylamino)ethyl]-7-hydroxy-4-methylcoumarin after 45 mins by fluorescence assay; assay type: ADME, Microsome
Cytochrome P450 2D6, sequence (P10635 whole entry): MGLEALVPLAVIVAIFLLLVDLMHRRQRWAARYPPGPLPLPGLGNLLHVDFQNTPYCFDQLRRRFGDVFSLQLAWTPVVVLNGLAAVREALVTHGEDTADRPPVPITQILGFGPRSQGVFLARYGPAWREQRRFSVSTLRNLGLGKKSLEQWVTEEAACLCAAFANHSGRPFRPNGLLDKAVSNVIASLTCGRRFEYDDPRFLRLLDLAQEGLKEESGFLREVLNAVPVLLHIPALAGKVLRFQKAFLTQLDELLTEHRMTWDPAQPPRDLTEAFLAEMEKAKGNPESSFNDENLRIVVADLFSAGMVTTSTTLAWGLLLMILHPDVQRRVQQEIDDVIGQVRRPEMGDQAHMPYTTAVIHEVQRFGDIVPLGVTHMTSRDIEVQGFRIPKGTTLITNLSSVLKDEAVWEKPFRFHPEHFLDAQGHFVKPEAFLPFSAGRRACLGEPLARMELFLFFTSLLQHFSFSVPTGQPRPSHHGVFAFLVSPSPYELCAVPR

[25] = Oral bioavailability in intranasally dosed New Zealand White rabbit at 100 mg/mL; assay type: ADME, organism-based, Oryctolagus cuniculus; settings: in vivo, other: intranasal; outline: as §2
[26] = Plasma concentration in marmoset at 0.03 mg/kg, sc measured 15 to 105 mins post-dose; assay type: ADME, organism-based, Callithrix jacchus; set-up: dose 0.03 mg/kg, route subcutaneous; settings: in vivo
Outline: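 Total plasma levels were measured in anesthetized marmosets given the antagonist SC at 0 min, sampled over the 15–105 min post-dose period. The animals also received repeated IV hαCGRP (10 μg/kg) challenges for the facial blood flow model.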

[27] = Reversal of CGRP-induced dilation of human intracranial arterial rings assessed as rightward shift of concentration-response curve after 30 mins by Schild plot analysis; assay type: functional; settings: 0.5 h
[28] = target: Calcitonin gene-related peptide type 1 receptor (Homo sapiens) (UniProt Q16602); experiment: Antagonist activity at CGRP receptor in human SK-N-MC cell membranes assessed as inhibition of CGRP-stimulated cAMP production; assay type: functional, cell-based
Rattus norvegicus [29] = experiment: Toxicity in Sprague-Dawley rat assessed as nasal irritation at 175 mg/mL administered intranasally for 7 days; assay type: organism-based; settings: in vivo, inhaled_or_intranasal, 168 h; outline: as §1
Homo sapiens [30] = species on record: Homo sapiens; experiment: Selectivity ratio for human CGRP receptor over human calcitonin receptor
[31] = Aqueous solubility of the compound; assay type: physicochemical; settings: buffer
Outline: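 Aqueous solubility of crystalline material, determined at pH 8.5 and at lower pH.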

[32] = Permeability from basolateral to apical side of human Caco2 cells; assay type: ADME, cell-based; settings: Caco-2, read-out: permeability
[33] = Chemical degradation in succinate buffer at 40 mg/mL after 3 months at pH 6
[34] = Oral bioavailability in intranasally dosed New Zealand White rabbit at 10 mg/mL; assay type: ADME, organism-based, Oryctolagus cuniculus; settings: in vivo, other: intranasal; outline: as §2
[35] = Fraction unbound in human plasma; assay type: ADME, cell-free
Rattus norvegicus [36] = experiment: Toxicity in Sprague-Dawley rat assessed as ulceration of olfactory epithelium at 175 mg/mL administered intranasally for 7 days; assay type: organism-based; settings: in vivo, inhaled_or_intranasal, 168 h; outline: as §1
[37] = Oral bioavailability in cynomolgus monkey; assay type: ADME, organism-based, Macaca fascicularis; settings: in vivo
Rattus norvegicus [38] = experiment: Toxicity in Sprague-Dawley rat assessed as erosion of olfactory epithelium at 175 mg/mL administered intranasally for 7 days; assay type: organism-based; settings: in vivo, inhaled_or_intranasal, 168 h; outline: as §1
[39] = Plasma concentration in intranasally dosed New Zealand White rabbit after 5 mins; assay type: ADME, organism-based, Oryctolagus cuniculus; settings: inhaled or intranasal; outline: as §2
hERG [40] = target: T2, hERG; experiment: Inhibition of human ERG at 30 uM relative to control
[41] = Toxicity in sc dosed Sprague-Dawley rat after 10 days; assay type: organism-based; settings: in vivo
Outline: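 Rats were dosed subcutaneously once daily for 10 days at 0.3, 3, 10 and 30 mg/kg/day and assessed for tolerability and signs of systemic toxicity.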

Callithrix jacchus [42] = experiment: Inhibition of human alphaCGRP-induced increase in facial blood flow in marmoset at 0.03 mg/kg, sc administered 30 mins after human alphaCGRP-challenge measured 60 mins post-dose by laser Doppler flowmetric analysis relative to control; assay type: functional; settings: route subcutaneous; outline: as §4
Homo sapiens [43] = species on record: Homo sapiens; experiment: Selectivity ratio for human CGRP receptor over adrenomedullin receptor-1 (unknown origin)
[44] = Vasoconstriction of human coronary artery; assay type: functional, tissue-based
[45] = target: T4, Calcitonin gene-related peptide type 1 receptor; experiment: Antagonist activity at human CGRP receptor

## Cc1cc(C[C@@H](NC(=O)N2CCC(c3cc4ccccc4[nH]c3=O)CC2)C(=O)N2CCN(C3CCN(C)CC3)CC2)cc2cn[nH]c12 [ZAVEGEPANT]
Rattus norvegicus [1]
  Activity: Toxic
Rattus norvegicus [2]
  Activity: Non-toxic
[3]
  Papp A→B: 1.6 ×10⁻⁶ cm/s
[4]
  Cmax: 120 nM
Rattus norvegicus [5]
  Activity: Toxic
Homo sapiens [6]
  Selectivity ratio: > 10000
Rattus norvegicus [7]
  Activity: Toxic
Rattus norvegicus [8]
  Activity: Toxic
Cytochrome P450 1A2
  IC50: > 40000 nM
[9]
  EC50: 0.88 nM
[10]
  permeability: impermeable
hERG [11]
  inhibition at 10 µM: 9.5%
Cytochrome P450 3A4 [12]
  IC50: > 40000 nM
[13]
  Ki: 0.023 nM
[14]
  inhibition: Dose-dependent effect
Cytochrome P450 2C19
  IC50: > 40000 nM
[15]
  Activity: inactive
Callithrix jacchus [16]
  inhibition in vivo at 0.03 mg/kg: 48%
Homo sapiens [17]
  Selectivity ratio: > 10000
[18]
  bioavailability: 82%
[19]
  Tmax: 15 min
[20]
  bioavailability: 1.4%
Cytochrome P450 2C9
  IC50: > 40000 nM
Callithrix jacchus [21]
  inhibition in vivo at 0.03 mg/kg: 70%
Homo sapiens [22]
  Selectivity ratio: > 10000
Rattus norvegicus [23]
  Activity: Toxic
Cytochrome P450 3A4 [24]
  IC50: 24000 nM
Cytochrome P450 2D6
  IC50: > 40000 nM
[25]
  bioavailability: 30%
[26]
  concentration: 25 nM
[27]
  Kb: 0.091 nM
[28]
  Kb: 0.022 nM
Rattus norvegicus [29]
  Activity: Non-toxic
Homo sapiens [30]
  Selectivity ratio: > 10000
[31]
  solubility: > 300 mg/mL
[32]
  Papp B→A: 1.6 ×10⁻⁶ cm/s
[33]
  Degradation % at 2191.5 h, 40 mg/mL: 0.3%
[34]
  bioavailability: 13%
[35]
  fraction unbound: 0.37
Rattus norvegicus [36]
  Activity: Toxic
[37]
  bioavailability: 0.3%
Rattus norvegicus [38]
  Activity: Toxic
[39]
  concentration at 5 min: > 10 nM
hERG [40]
  inhibition at 30 µM: 22%
[41]
  MTD at 240 h: 30 mg/kg/day
Callithrix jacchus [42]
  inhibition in vivo at 0.03 mg/kg: 80%
Homo sapiens [43]
  Selectivity ratio: > 10000

## CNS(=O)(=O)Cc1ccc2[nH]cc(CCN(C)C)c2c1
[44]
  Activity: Dose-dependent effect
  EC50: 280 nM

## Cc1cc(C[C@@H](NC(=O)N2CCC(N3Cc4cccc(F)c4NC3=O)CC2)C(=O)N2CCC(N3CCCCC3)CC2)cc2cn[nH]c12
Rattus norvegicus [2]
  Activity: Toxic
Rattus norvegicus [29]
  Activity: Toxic

## O=C(CN1C(=O)C2(CCCC2)NC[C@H]1c1cc(F)cc(F)c1)Nc1ccc2c(c1)C[C@@]1(C2)C(=O)Nc2ncccc21 [MK3207]
[45]
  Ki: 0.021 nM

Reference: ChEMBL document CHEMBL2396632 (Bioorg Med Chem Lett, 2013)
